# ChEMBL document CHEMBL5724801, “EUbOPEN Chemogenomics Library - Multiplex” (2024)
# Where “and” joins values, the source holds several entries; their conditions need not be identical. Equal values may be shown once.
# Legend:
# Fibroblast = experiment: Multiplex assay against human fibroblast; type: toxicity, cell-based
# Method in brief: (§1)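 Tubulin, mitochondrial-mass and membrane-permeability phenotypes are per cents of healthy-nucleus cells. Cells were gated by CellPathfinder machine learning into Hoechst high-intensity objects or normal cells, normal cells into healthy, pyknosed or fragmented nuclei, and pyknosed cells into mitotic or apoptotic. Before that, live cells stained at seeding with Hoechst33342, BioTracker Green Microtubule Cytoskeleton Dye, MitoTracker Red and Annexin V Alexa Fluor 680 were imaged on a CQ1 microscope at 37°C and 5% CO2 after compound addition.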
# U2OS = experiment: Multiplex assay against U2OS; type: toxicity, cell-based; conditions: human; method in brief: as §1
# [1] = 12 h, 1 µM, compound concentration 1 uM
# [2] = 12 h, 10 µM, compound concentration 10 uM
# [3] = 24 h, 1 µM, compound concentration 1 uM
# [4] = 24 h, 10 µM, compound concentration 10 uM
# [5] = 48 h, 1 µM, compound concentration 1 uM
# [6] = 48 h, 10 µM, compound concentration 10 uM
compound,measurement,setting,value
CN(C)Cc1cccc(NC(=C2C(=O)Nc3cc(C(N)=O)ccc32)c2ccccc2)c1,Population Apoptotic (%),Fibroblast; [1],0% and 16.22%
same,Population Fragmented Nuclei (%),Fibroblast; [1],12% and 11.4%
same,Population Healthy Nuclei (%),Fibroblast; [1],66.67% and 69.43%
same,Population Hoechst High Intensity Objects (%),Fibroblast; [1],0%
same,Population Membrane Permeable-Phenotype (%),Fibroblast; [1],4% and 2.99%
same,Population Mitochondria Different-Phenotype (%),Fibroblast; [1],10% and 8.21%
same,Population Mitotic Cells (%),Fibroblast; [1],100% and 83.78%
same,Population Normal (%),Fibroblast; [1],100%
same,Population Pyknosed Nuclei (%),Fibroblast; [1],21.33% and 19.17%
same,Population Tubulin-Different-Phenotype (%),Fibroblast; [1],20% and 13.43%
same,Total Cell Count,Fibroblast; [1],150 and 193
same,Population Apoptotic (%),Fibroblast; [2],29.55% and 27.03%
same,Population Healthy Nuclei (%),Fibroblast; [2],68.3% and 82.06%
same,Population Hoechst High Intensity Objects (%),Fibroblast; [2],0%
same,Population Membrane Permeable-Phenotype (%),Fibroblast; [2],9.39% and 4.65%
same,Population Mitochondria Different-Phenotype (%),Fibroblast; [2],16.57% and 13.49%
same,Population Mitotic Cells (%),Fibroblast; [2],70.45% and 72.97%
same,Population Normal (%),Fibroblast; [2],100%
same,Population Pyknosed Nuclei (%),Fibroblast; [2],16.6% and 14.12%
same,Population Tubulin-Different-Phenotype (%),Fibroblast; [2],48.62% and 53.95%
same,Total Cell Count,Fibroblast; [2],265 and 262
same,Population Apoptotic (%),Fibroblast; [3],23.81% and 25%
same,Population Fragmented Nuclei (%),Fibroblast; [3],7.65% and 8.11%
same,Population Healthy Nuclei (%),Fibroblast; [3],80% and 81.08%
same,Population Hoechst High Intensity Objects (%),Fibroblast; [3],0%
same,Population Membrane Permeable-Phenotype (%),Fibroblast; [3],4.41% and 2%
same,Population Mitochondria Different-Phenotype (%),Fibroblast; [3],5.15% and 6.67%
same,Population Mitotic Cells (%),Fibroblast; [3],76.19% and 75%
same,Population Normal (%),Fibroblast; [3],100%
same,Population Pyknosed Nuclei (%),Fibroblast; [3],12.35% and 10.81%
same,Population Tubulin-Different-Phenotype (%),Fibroblast; [3],8.82% and 14.67%
same,Total Cell Count,Fibroblast; [3],170 and 185
same,Population Apoptotic (%),Fibroblast; [4],16.28% and 31.25%
same,Population Fragmented Nuclei (%),Fibroblast; [4],12.59% and 7.12%
same,Population Healthy Nuclei (%),Fibroblast; [4],71.94% and 80.9%
same,Population Hoechst High Intensity Objects (%),Fibroblast; [4],0%
same,Population Membrane Permeable-Phenotype (%),Fibroblast; [4],5.5% and 3.24%
same,Population Mitochondria Different-Phenotype (%),Fibroblast; [4],9% and 14.35%
same,Population Mitotic Cells (%),Fibroblast; [4],83.72% and 68.75%
same,Population Normal (%),Fibroblast; [4],100%
same,Population Pyknosed Nuclei (%),Fibroblast; [4],15.47% and 11.99%
same,Population Tubulin-Different-Phenotype (%),Fibroblast; [4],48.5% and 61.11%
same,Total Cell Count,Fibroblast; [4],278 and 267
same,Population Apoptotic (%),Fibroblast; [5],40% and 44.44%
same,Population Fragmented Nuclei (%),Fibroblast; [5],11.24% and 9.23%
same,Population Healthy Nuclei (%),Fibroblast; [5],83.15% and 76.92%
same,Population Hoechst High Intensity Objects (%),Fibroblast; [5],0%
same,Population Membrane Permeable-Phenotype (%),Fibroblast; [5],1.35% and 5.33%
same,Population Mitotic Cells (%),Fibroblast; [5],60% and 55.56%
same,Population Normal (%),Fibroblast; [5],100%
same,Population Pyknosed Nuclei (%),Fibroblast; [5],5.62% and 13.85%
same,Population Tubulin-Different-Phenotype (%),Fibroblast; [5],8.11% and 15.33%
same,Total Cell Count,Fibroblast; [5],178 and 195
same,Population Apoptotic (%),Fibroblast; [6],47.37% and 60%
same,Population Healthy Nuclei (%),Fibroblast; [6],76.72% and 86.82%
same,Population Hoechst High Intensity Objects (%),Fibroblast; [6],0%
same,Population Membrane Permeable-Phenotype (%),Fibroblast; [6],5.06% and 5.36%
same,Population Mitochondria Different-Phenotype (%),Fibroblast; [6],6.23% and 7.14%
same,Population Mitotic Cells (%),Fibroblast; [6],52.63% and 40%
same,Population Normal (%),Fibroblast; [6],100%
same,Population Pyknosed Nuclei (%),Fibroblast; [6],5.67% and 7.75%
same,Population Tubulin-Different-Phenotype (%),Fibroblast; [6],40.86% and 67.41%
same,Total Cell Count,Fibroblast; [6],335 and 258
same,Population Apoptotic (%),U2OS; [1],37.78% and 38.1%
same,Population Fragmented Nuclei (%),U2OS; [1],1.29% and 3.85%
same,Population Healthy Nuclei (%),U2OS; [1],87.11% and 82.69%
same,Population Hoechst High Intensity Objects (%),U2OS; [1],0%
same,Population Membrane Permeable-Phenotype (%),U2OS; [1],1.78% and 2.33%
same,Population Mitochondria Different-Phenotype (%),U2OS; [1],0.59% and 5.43%
same,Population Mitotic Cells (%),U2OS; [1],62.22% and 61.9%
same,Population Normal (%),U2OS; [1],100%
same,Population Pyknosed Nuclei (%),U2OS; [1],11.6% and 13.46%
same,Population Tubulin-Different-Phenotype (%),U2OS; [1],1.18% and 0%
same,Total Cell Count,U2OS; [1],388 and 156
same,Population Apoptotic (%),U2OS; [2],35.71% and 43.75%
same,Population Healthy Nuclei (%),U2OS; [2],86.17% and 71.36%
same,Population Hoechst High Intensity Objects (%),U2OS; [2],0%
same,Population Membrane Permeable-Phenotype (%),U2OS; [2],3.66% and 11.27%
same,Population Mitotic Cells (%),U2OS; [2],64.29% and 56.25%
same,Population Normal (%),U2OS; [2],100%
same,Population Pyknosed Nuclei (%),U2OS; [2],10.19% and 8.04%
same,Population Tubulin-Different-Phenotype (%),U2OS; [2],6.48% and 4.93%
same,Total Cell Count,U2OS; [2],412 and 199
same,Population Apoptotic (%),U2OS; [3],42% and 39.29%
same,Population Fragmented Nuclei (%),U2OS; [3],1.87% and 0.52%
same,Population Healthy Nuclei (%),U2OS; [3],88.81% and 84.97%
same,Population Hoechst High Intensity Objects (%),U2OS; [3],0%
same,Population Membrane Permeable-Phenotype (%),U2OS; [3],1.89% and 4.27%
same,Population Mitochondria Different-Phenotype (%),U2OS; [3],0.42% and 6.1%
same,Population Mitotic Cells (%),U2OS; [3],58% and 60.71%
same,Population Normal (%),U2OS; [3],100%
